Active and inactive are the calls of the source. The rule behind the calls is not given here.
Legend:
[1] = Inhibition of human ES2 cell proliferation after 48 hrs by MTT assay; assay type: functional, cell-based; conditions: ES-2, 48 h
U-937 [2] = test: Inhibition of human U937 cell proliferation after 48 hrs by MTT assay; assay type: functional, cell-based; conditions: U-937, 48 h
MDA-MB-231 [3] = test: cells; assay type: functional, cell-based; conditions: Homo sapiens, MDA-MB-231, 48 h
A549 = test: Inhibition of human A549 cell proliferation after 48 hrs by MTT assay; assay type: functional, cell-based; conditions: A549, 48 h
Mus musculus [4] = test: Toxicity in athymic nude mouse xenografted with human U937 cells assessed as spleen injury at 60 mg/kg/day, po administered 10 days after tumor inoculation for 3 weeks; assay type: organism-based, U-937; parameters: route oral; conditions: in vivo
Mus musculus [5] = test: Toxicity in athymic nude mouse xenografted with human U937 cells assessed as liver injury at 60 mg/kg/day, po administered 10 days after tumor inoculation for 3 weeks; assay type: organism-based, U-937; parameters: route oral; conditions: in vivo
PC-3 = test: Inhibition of human PC3 cell proliferation after 48 hrs by MTT assay; assay type: functional, cell-based; conditions: PC-3, 48 h
HCT-116 = test: Inhibition of human HCT116 cell proliferation after 48 hrs by MTT assay; assay type: functional, cell-based; conditions: HCT-116, 48 h
U-937 [6] = test: Antitumor activity against human U937 cells xenografted in athymic nude mouse assessed as tumor growth inhibition at 60 mg/kg/day, po administered 10 days after tumor inoculation for 3 weeks measured every three days by vernier caliper; assay type: functional; conditions: read-out: TGI
Method in brief: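 U937 xenografts in nude mice, seven per group, with oral dosing and a reference agent as positive control. Tumour growth was followed as a growth curve, and the data are given as mean ± SD.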

Mus musculus [7] = test: Toxicity in athymic nude mouse xenografted with human U937 cells assessed as body weight loss at 60 mg/kg/day, po administered 10 days after tumor inoculation for 3 weeks; assay type: organism-based, U-937; parameters: route oral; conditions: in vivo
MDA-MB-231 [8] = test: Increase in histone H4 acetylation in human MDA-MB-231 cells at 1 uM after 3 to 24 hrs by Western blot analysis; assay type: functional, cell-based
Method in brief: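 MDA-MB-231 cells were exposed at 1 μM for 3 h and 24 h. Lysates were immunoblotted for acetylated histone H4, with β-actin as the loading control.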

U-937 [9] = test: Antitumor activity against human U937 cells xenografted in athymic nude mouse assessed as T/C ratio at 60 mg/kg/day, po administered 10 days after tumor inoculation for 3 weeks; assay type: functional
Method in brief: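 U937 cells implanted in nude mice, seven per group; oral dosing with a positive-control group run alongside. Tumour growth was followed as a growth curve, data given as mean ± SD; efficacy was expressed as tumour growth inhibition and relative increment ratio.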

Histone deacetylase = test: Inhibition of HDAC in human HeLa cell nuclear extract using Boc-Lys(acetyl)-AMC as substrate preincubated with enzyme for 5 mins prior to substrate addition measured after 30 mins by fluorescence assay; assay type: protein assay
U-937 [10] = test: Antitumor activity against human U937 cells xenografted in athymic nude mouse assessed as T/C ratio at 20 mg/kg/day, po administered 10 days after tumor inoculation for 3 weeks; assay type: functional
U-937 [11] = test: Antitumor activity against human U937 cells xenografted in athymic nude mouse assessed as tumor growth inhibition at 20 mg/kg/day, po administered 10 days after tumor inoculation for 3 weeks measured every three days by vernier caliper; assay type: functional; conditions: read-out: TGI
Method in brief: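 U937 xenografts in nude mice, seven mice per group. Tamibarotene served as the positive control. Growth curves of the implanted tumours were followed over the treatment period and reported as mean ± SD.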

## O=C(CCCCCCC(=O)Nc1ccccc1)NO [VORINOSTAT]
[1]
  IC50: 12.7 µM
U-937 [2]
  IC50: 2.3 µM

## CCCC(CCC)C(=O)N[C@H](COc1ccc(/C=C/C(=O)NO)cc1OC)Cc1c[nH]c2ccccc12
[1]
  IC50: 5.4 µM
MDA-MB-231 [3]
  IC50: 3.1 µM
A549
  IC50: 4.4 µM
U-937 [2]
  IC50: 1.8 µM
Mus musculus [4]
  Activity: Non-toxic
Mus musculus [5]
  Activity: Non-toxic
PC-3
  IC50: 3.7 µM
HCT-116
  IC50: 5.5 µM
U-937 [6]
  inhibition in vivo at 60 mg/kg/day: 53%
Mus musculus [7]
  Activity: Non-toxic
MDA-MB-231 [8]
  Activity: Active
U-937 [9]
  Activity: 42%

## COc1cc(/C=C/C(=O)NO)ccc1OC[C@H](Cc1c[nH]c2ccccc12)NC(=O)CNC(=O)OC(C)(C)C
[1]
  IC50: 29.2 µM
MDA-MB-231 [3]
  IC50: 7.2 µM
A549
  IC50: 11.8 µM
U-937 [2]
  IC50: 3.1 µM
PC-3
  IC50: 10.5 µM
HCT-116
  IC50: 6 µM
Histone deacetylase
  IC50: 0.17 µM

## COc1cc(/C=C/C(=O)NO)ccc1OC[C@@H](N)Cc1c[nH]c2ccccc12.Cl
Histone deacetylase
  IC50: 2.91 µM

## COc1cc(/C=C/C(=O)NO)ccc1OC[C@H](Cc1c[nH]c2ccccc12)NC(=O)[C@H](CO)NC(=O)OC(C)(C)C
[1]
  IC50: 9.5 µM
MDA-MB-231 [3]
  IC50: 11.7 µM
A549
  IC50: 13.5 µM
U-937 [2]
  IC50: 3.9 µM
PC-3
  IC50: 8.2 µM
HCT-116
  IC50: 9.4 µM
Histone deacetylase
  IC50: 0.14 µM

## COc1cc(/C=C/C(=O)NO)ccc1OC[C@H](Cc1c[nH]c2ccccc12)NC(=O)[C@@H](NC(=O)OC(C)(C)C)C(C)C
Histone deacetylase
  IC50: 0.43 µM

## COc1cc(/C=C/C(=O)NO)ccc1OC[C@H](Cc1c[nH]c2ccccc12)NS(=O)(=O)c1c(C(C)C)cc(C(C)C)cc1C(C)C
Histone deacetylase
  IC50: ND(Insoluble)

## COc1cc(/C=C/C(=O)NO)ccc1OC[C@H](Cc1c[nH]c2ccccc12)NC(=O)[C@H](CCCCNC(=O)OC(C)(C)C)NC(=O)OC(C)(C)C
Histone deacetylase
  IC50: 1.17 µM

## CC1(C)CCC(C)(C)c2cc(NC(=O)c3ccc(C(=O)O)cc3)ccc21 [TAMIBAROTENE]
U-937 [10]
  Activity: 85%
U-937 [11]
  inhibition in vivo at 20 mg/kg/day: 33%

## COc1cc(/C=C/C(=O)NO)ccc1OC[C@H](Cc1c[nH]c2ccccc12)NC(=O)C1CCN(C(=O)OC(C)(C)C)CC1
Histone deacetylase
  IC50: 1.12 µM

## COc1cc(/C=C/C(=O)NO)ccc1OC[C@H](Cc1c[nH]c2ccccc12)NS(=O)(=O)c1ccc(Cl)cc1
Histone deacetylase
  IC50: 1.47 µM

## COc1cc(/C=C/C(=O)NO)ccc1OC[C@H](Cc1c[nH]c2ccccc12)NC(=O)[C@@H](NC(=O)OC(C)(C)C)[C@@H](C)O
[1]
  IC50: 8.9 µM
MDA-MB-231 [3]
  IC50: 7.2 µM
A549
  IC50: 7 µM
U-937 [2]
  IC50: 2.7 µM
PC-3
  IC50: 5.4 µM
HCT-116
  IC50: 2.4 µM
Histone deacetylase
  IC50: 0.18 µM

## COc1cc(/C=C/C(=O)NO)ccc1OC[C@H](Cc1c[nH]c2ccccc12)NS(=O)(=O)c1ccc(NC(C)=O)cc1
Histone deacetylase
  IC50: 0.71 µM

## COc1cc(/C=C/C(=O)NO)ccc1OC[C@H](Cc1c[nH]c2ccccc12)NC(=O)OC(C)(C)C
Histone deacetylase
  IC50: 0.65 µM

## COc1cc(/C=C/C(=O)NO)ccc1OC[C@H](Cc1c[nH]c2ccccc12)NC(=O)[C@H](Cc1ccc(O)cc1)NC(=O)OC(C)(C)C
Histone deacetylase
  IC50: 0.32 µM

## COc1cc(CCC(=O)NO)ccc1OC[C@H](Cc1c[nH]c2ccccc12)NC(=O)OC(C)(C)C
Histone deacetylase
  IC50: 2.09 µM

## COc1cc(/C=C/C(=O)NO)ccc1OC[C@H](Cc1c[nH]c2ccccc12)NC(=O)[C@H](Cc1ccccc1)NC(=O)OC(C)(C)C
Histone deacetylase
  IC50: 0.62 µM

## COc1cc(/C=C/C(=O)NO)ccc1OC[C@H](Cc1c[nH]c2ccccc12)NS(=O)(=O)c1ccc(F)cc1
Histone deacetylase
  IC50: 1.06 µM

## COc1cc(/C=C/C(=O)NO)ccc1OC[C@H](Cc1c[nH]c2ccccc12)NC(=O)[C@@H]1CC2(CN1C(=O)OC(C)(C)C)SCCS2
Histone deacetylase
  IC50: 0.8 µM

## COc1cc(/C=C/C(=O)NO)ccc1OC[C@H](Cc1c[nH]c2ccccc12)NC(=O)[C@@H]1CCCN1C(=O)OC(C)(C)C
Histone deacetylase
  IC50: 0.43 µM

## COc1cc(/C=C/C(=O)NO)ccc1OC[C@H](Cc1c[nH]c2ccccc12)NC(=O)[C@H](C)NC(=O)OC(C)(C)C
[1]
  IC50: 25.1 µM
MDA-MB-231 [3]
  IC50: 4.5 µM
A549
  IC50: 4.2 µM
U-937 [2]
  IC50: 2.2 µM
PC-3
  IC50: 10.4 µM
HCT-116
  IC50: 3.8 µM
Histone deacetylase
  IC50: 0.16 µM

## COc1cc(/C=C/C(=O)NO)ccc1OC[C@H](Cc1c[nH]c2ccccc12)NC(=O)c1ccc(NC(=O)OC(C)(C)C)cc1
Histone deacetylase
  IC50: 0.73 µM

## CC[C@H](C)[C@H](NC(=O)OC(C)(C)C)C(=O)N[C@H](COc1ccc(/C=C/C(=O)NO)cc1OC)Cc1c[nH]c2ccccc12
Histone deacetylase
  IC50: 0.38 µM

## COc1cc(/C=C/C(=O)NO)ccc1OC[C@H](Cc1c[nH]c2ccccc12)NC(=O)[C@H](Cc1c[nH]c2ccccc12)NC(=O)OC(C)(C)C
Histone deacetylase
  IC50: 0.49 µM

## COc1cc(/C=C/C(=O)NO)ccc1OC[C@H](Cc1c[nH]c2ccccc12)NC(=O)[C@H](CCSC)NC(=O)OC(C)(C)C
[1]
  IC50: 4.4 µM
MDA-MB-231 [3]
  IC50: 6.8 µM
A549
  IC50: 1.6 µM
U-937 [2]
  IC50: 2.2 µM
PC-3
  IC50: 5.8 µM
HCT-116
  IC50: 5.9 µM
Histone deacetylase
  IC50: 0.18 µM

## COc1cc(/C=C/C(=O)NO)ccc1OC[C@H](Cc1c[nH]c2ccccc12)NC(=O)[C@H](CC(C)C)NC(=O)OC(C)(C)C
Histone deacetylase
  IC50: 0.57 µM
